The list is not random: actives were taken first. Their share in the collection is about 6.7%.
PREPL inh = inhibitors of human prolyl oligopeptidase-like enzyme PREPL; recombinant PREPL, fluorescence polarization activity-based probe; 320,000 tested, 0.68% active; inhibition, % at 5.96 µM; AID 2751; Q4J6C6; in the data active means inhibition above about 43%;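 further: 0% = enzyme with DMSO and 100% = wells lacking enzyme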
Target sequence (Q4J6C6 whole entry, looked up): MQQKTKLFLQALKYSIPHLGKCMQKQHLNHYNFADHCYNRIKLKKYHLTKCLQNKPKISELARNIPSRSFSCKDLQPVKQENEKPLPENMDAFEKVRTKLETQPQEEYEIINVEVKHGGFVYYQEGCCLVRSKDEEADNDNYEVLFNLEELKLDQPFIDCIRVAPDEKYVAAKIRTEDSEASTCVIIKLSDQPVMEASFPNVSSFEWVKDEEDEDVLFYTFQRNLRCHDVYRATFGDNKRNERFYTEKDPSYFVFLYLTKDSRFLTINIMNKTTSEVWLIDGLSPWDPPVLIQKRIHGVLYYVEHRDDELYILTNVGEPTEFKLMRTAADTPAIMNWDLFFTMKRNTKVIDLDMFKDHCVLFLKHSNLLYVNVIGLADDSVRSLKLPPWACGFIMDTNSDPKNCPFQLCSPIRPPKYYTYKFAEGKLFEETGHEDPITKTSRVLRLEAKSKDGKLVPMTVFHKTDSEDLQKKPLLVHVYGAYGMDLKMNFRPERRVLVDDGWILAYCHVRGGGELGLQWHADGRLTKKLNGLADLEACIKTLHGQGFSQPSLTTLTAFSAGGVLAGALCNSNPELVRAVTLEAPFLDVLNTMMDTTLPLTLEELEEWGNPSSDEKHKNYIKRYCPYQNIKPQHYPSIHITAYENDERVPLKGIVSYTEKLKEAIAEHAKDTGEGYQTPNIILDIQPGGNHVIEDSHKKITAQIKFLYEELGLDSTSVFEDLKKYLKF
T cruzi repl = blocks replication of Trypanosoma cruzi. AID 1885. T. cruzi beta-gal in NIH3T3, luminescence, 90 h. 300,000 tested, 1.4% active. inhibition, % (test concentration not listed);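 active means mean inhibition across valid replicates above about 55%, limit read from the data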;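 further: signal also drops with host cell toxicity which is not excluded here; 0% = plate median of DMSO wells and 100% = zero luminescence signal; higher percent means less beta-gal luminescence so fewer parasites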
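System: NIH/3T3 fibroblasts plus reporter T. cruzi. Medium: DMEM plus 2% FBS. Probe or stimulus: 5000 reporter trypomastigotes per well. Compound: single 50 nL compound addition per well in DMSO. Incubation: co-culture of at least 90 h after 3 h attachment. Detection: GalScreen β-gal luminescence, detergent lysis, 60 min. Evaluation: parasite load inhibition, %.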
CHOP inh = inhibitors of CHOP induction in ER stress response; CHO-K1 CHOP-promoter luciferase, tunicamycin-induced, 15-18 h; inhibition, % at 10 µM; 220,000 tested, 3.8% active;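 active means compounds that reduced the stress-induced luciferase reporter signal by more than about 70% of percent inhibition, limit read from the data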;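 further: 0% = tunicamycin plus vehicle and 100% = wells without tunicamycin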
Beta cell apopt = blocks beta cell apoptosis; INS-1E cytokine-induced death, ATP luminescence, 48 h; percent of positive-control rescue, neutral wells zero; protection from apoptosis, % (test concentration not listed); 300,000 tested, 0.8% active; AID 435005;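 active means Every replicate reaches about 75%, or at least half do and their mean reaches it too, limit read from the data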;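 further: 0% = cytokine-treated negative control wells and 100% = positive control rescue; higher means more ATP so stronger rescue from cytokine killing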
NR3A LBD binder = modulates the human NR3A ligand-binding domain; NR3A LBD differential scanning fluorimetry, Tm shift; 0% = protein alone, 100% = glycine-bound protein; Tm shift relative to glycine control, % at 25 µM; 340,000 tested, 2.5% active; AID 1259313;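 active means melting temperature shift of at least 10% of the positive control shift, at one fixed dose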
CSC inhib = blocks cancer stem cells | cancer stem cell-like cells viability, luminescence | inhibition, % at 7.5 µM | 300,000 tested, 1.1% active | AID 2717; in the data active means inhibition above about 75%; tested in HMLE shEcad cells
The depositor's hits bear a star.

`O=C(C1=C[C@H](c2csc3ccccc23)C[C@H](OCc2ccc(CO)cc2)O1)N1CCN(Cc2ccc3c(c2)OCO3)CC1` gave PREPL inh 24.8, T cruzi repl 61.9*, CHOP inh 39.4, Beta cell apopt 8.0, NR3A LBD binder -0.5 and CSC inhib 26.6.
Cc1ccc(-c2nc(CS(=O)(=O)CC(=O)NC3CCCCCC3)c(C)o2)cc1 was read as PREPL inh 2.3, T cruzi repl 7.0, Beta cell apopt -2.9, NR3A LBD binder -1.6 and CSC inhib 2.7.
`Cc1cccc2sc(NC(=O)CNS(=O)(=O)c3ccc(Br)s3)nc12` gave PREPL inh -54.5, CHOP inh 22.3, NR3A LBD binder 10.7* and CSC inhib 14.7.
Cc1ccc(O)c(C=Nc2cc(C)ccc2O)c1 was read as PREPL inh 6.7, T cruzi repl 0.6, CHOP inh 27.1, Beta cell apopt -5.3, NR3A LBD binder 2.6 and CSC inhib -3.4.
For CC(C)(CO)C(O)C(=O)NCCCO (configuration not stated) the results were PREPL inh -2.3, T cruzi repl -18.2, Beta cell apopt -4.8, NR3A LBD binder -4.7 and CSC inhib -15.9.
For Cc1ccc(CNC(=O)COC(=O)C2CC2)cc1 the results were PREPL inh 16.1, Beta cell apopt -4.4, NR3A LBD binder 3.1 and CSC inhib -2.4.
For CN1CCN(CC(=O)N2N=C(c3cccs3)CC2c2ccco2)CC1 (configuration not stated) the results were PREPL inh 2.6, T cruzi repl -13.3, CHOP inh -17.2, Beta cell apopt 0.5, NR3A LBD binder -1.8 and CSC inhib -0.6.
Screening CN(CC(=O)Nc1ccccc1Cl)C(=O)COC(=O)C1CCN(c2ccc(C(F)(F)F)cn2)CC1 returned PREPL inh -10.4, T cruzi repl -4.6, Beta cell apopt -1.0, NR3A LBD binder 0.2 and CSC inhib -0.6.
For CN(C)S(=O)(=O)c1ccc(NC(=O)Cc2ccc(S(=O)(=O)N3CCOCC3)s2)cc1 the results were PREPL inh -2.2, T cruzi repl -9.8, CHOP inh 13.6, Beta cell apopt -8.9, NR3A LBD binder -2.9 and CSC inhib -7.0.
COc1ccc2cc3c(N)nn(C(=O)Cc4ccc(Cl)cc4)c3nc2c1 was read as PREPL inh 23.6, T cruzi repl 1.8, CHOP inh 82.9*, Beta cell apopt 1.1, NR3A LBD binder -0.9 and CSC inhib 10.0.
O=C(Nc1ccc(OCc2ccccc2)cc1)c1cccs1 was read as PREPL inh 12.1, T cruzi repl -9.2, Beta cell apopt 5.1, NR3A LBD binder 25.2* and CSC inhib 80.3*.
`CN(Cc1nc(-c2ccccc2)no1)C1CCOCC1` gave PREPL inh -6.3, T cruzi repl -8.5, CHOP inh -0.1, Beta cell apopt 1.1, NR3A LBD binder -0.1 and CSC inhib -6.2.
Screening COc1cccc(C2CCCCN2Cc2nc(-c3ccc(C)o3)oc2C)c1 (configuration not stated) returned PREPL inh 9.3, T cruzi repl 11.3, CHOP inh 12.4, Beta cell apopt -3.9, NR3A LBD binder -1.7 and CSC inhib -14.9.
Screening CCCCNC(=O)c1cccc2c(=O)c(C)c(-c3ccccc3)oc12 returned PREPL inh -3.3, T cruzi repl 9.4, CHOP inh 8.0, Beta cell apopt -9.8, NR3A LBD binder 2.3 and CSC inhib 11.6.
For CCN1C(=O)C(=O)N(CC(=O)NC(C)CCc2ccccc2)C1=O (configuration not stated) the results were PREPL inh -0.8, Beta cell apopt -0.4 and NR3A LBD binder 1.1.
`O=C(COc1ccccc1Cl)Nc1ccc(NC(=O)c2ccco2)cc1` gave PREPL inh 2.2, T cruzi repl -18.7, Beta cell apopt 0.4, NR3A LBD binder 14.8* and CSC inhib -8.1.
`Cc1cc(C)n(C(=O)CNc2cccc(Cl)c2C)n1` gave PREPL inh 10.3, T cruzi repl -1.8, CHOP inh 49.5, Beta cell apopt 3.1, NR3A LBD binder 10.2* and CSC inhib 9.0.
`Cc1n[nH]c(C)c1CCNC(=O)C1CCC(=O)N(CCc2cccc(F)c2)C1` (configuration not stated) gave PREPL inh 3.6, T cruzi repl -16.5, Beta cell apopt -0.9, NR3A LBD binder -1.1 and CSC inhib 18.2.
Screening COc1ccc(Cl)cc1N1C(=NC(=O)C2CCCCC2)SC2CS(=O)(=O)CC21 (configuration not stated) returned PREPL inh 6.8, T cruzi repl 8.7, Beta cell apopt -4.2, NR3A LBD binder -5.6 and CSC inhib -22.2.
Screening Cc1ccc2cc3cc(C(=O)NCc4ccc5c(c4)OCO5)oc3nc2c1 returned T cruzi repl -5.6, CHOP inh 68.5 and NR3A LBD binder 2.8.
Screening CC(C)(C)c1ccc(C(=O)NNc2cc(N3CCCCC3)nc(N3CCCCC3)n2)cc1 returned PREPL inh -0.1, T cruzi repl 93.2*, CHOP inh 46.4, Beta cell apopt 17.9, NR3A LBD binder -1.4 and CSC inhib 45.2.
CC(C)(C)n1ncc2c(=O)n(Cc3cccc(Cn4cnc5c(cnn5C(C)(C)C)c4=O)c3F)cnc21 was read as PREPL inh 14.2, Beta cell apopt 86.6* and NR3A LBD binder 0.8.
CC1=CCP(=O)(c2ccccc2)C1 (configuration not stated) was read as PREPL inh 0.9, T cruzi repl -2.4, CHOP inh 72.3*, Beta cell apopt 0.9, NR3A LBD binder 0.1 and CSC inhib 4.7.
`O=C(C1=NNCC1c1ccccc1)C1OC1c1ccccc1` (configuration not stated) gave PREPL inh 14.0, T cruzi repl -3.5, CHOP inh -9.3, Beta cell apopt 0.0, NR3A LBD binder 1.2 and CSC inhib 1.4.
Screening CC(C)OCCCNC(=O)C1CCN(S(=O)(=O)c2ccc3nc4c(c(C(=O)O)c3c2)CCCCC4)CC1 returned PREPL inh -3.7, T cruzi repl 4.0, Beta cell apopt -1.6, NR3A LBD binder -1.0 and CSC inhib -9.8.
Screening Cc1ccc(SCC(=O)NC(=O)NCCC(C)C)c(C)c1 returned PREPL inh 1.9, T cruzi repl 2.3, CHOP inh 80.7*, Beta cell apopt -4.7, NR3A LBD binder 3.8 and CSC inhib 1.4.
O=C(N/N=C/c1ccc(F)cc1)c1cccc(NC(=O)c2ccc(F)cc2)c1 was read as PREPL inh 13.0, T cruzi repl 2.1, Beta cell apopt -1.7, NR3A LBD binder 32.8* and CSC inhib 20.9.
O=C1N[C@@H](Cc2ccccc2)C(=O)N2[C@@H]3N(S(=O)(=O)c4ccccc4)c4ccccc4[C@]3(Br)C[C@@H]12 was read as PREPL inh -3.7, T cruzi repl 10.8, NR3A LBD binder -3.0 and CSC inhib -20.8.
`Cc1c([C@H]2[C@@H](CC#N)C2(C)C)c2ccccc2n1C` gave PREPL inh 4.6, T cruzi repl 15.2, CHOP inh 66.6, Beta cell apopt -3.3, NR3A LBD binder 0.9 and CSC inhib -18.1.
